Measured values as given in ChEMBL document CHEMBL1177643, “Synthesis, DNA-binding ability and anticancer activity of benzothiazole/benzoxazole-pyrrolo[2,1-c][1,4]benzodiazepine conjugates” (Bioorg Med Chem, 2010).

Key:
CCRF-CEM = experiment: Growth inhibition of human CCRF-CEM cells after 48 hrs by sulforhodamine B assay; format: functional
Method in brief: (§1)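 Dose–response in each cell line over at least five concentrations at 10-fold dilutions, with 48 h continuous exposure and sulforhodamine B read-out.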

NCI-H522 = experiment: Growth inhibition of human NCI-H522 cells after 48 hrs by sulforhodamine B assay; format: functional; conditions: NCI-H522, 48 h
Method in brief: (§2)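 Panel of 60 human cancer cell lines; for each compound, dose–response curves per cell line measured at a minimum of five concentrations at 10-fold dilutions. Cells exposed continuously to drug for 48 h, and growth was read out by sulforhodamine B staining.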

LOX IMVI = experiment: Growth inhibition of human LOXIMVI cells after 48 hrs by sulforhodamine B assay; format: functional; method in brief: as §2
SN12C = experiment: Growth inhibition of human SN12C cells after 48 hrs by sulforhodamine B assay; format: functional; method in brief: as §2
ACHN = experiment: Growth inhibition of human ACHN cells after 48 hrs by sulforhodamine B assay; format: functional; method in brief: as §1
HCC 2998 = experiment: Growth inhibition of human HCC2998 cells after 48 hrs by sulforhodamine B assay; format: functional; conditions: HCC 2998, 48 h; method in brief: as §2
MDA-MB-231 = experiment: Growth inhibition of human MDA-MB-231 cells after 48 hrs by sulforhodamine B assay; format: functional; conditions: MDA-MB-231, 48 h; method in brief: as §2
UACC-62 = experiment: Growth inhibition of human UACC62 cells after 48 hrs by sulforhodamine B assay; format: functional; conditions: UACC-62, 48 h; method in brief: as §2
NCI-H226 = experiment: Growth inhibition of human NCI-H226 cells after 48 hrs by sulforhodamine B assay; format: functional; conditions: NCI-H226, 48 h; method in brief: as §2
SF-295 = experiment: Growth inhibition of human SF295 cells after 48 hrs by sulforhodamine B assay; format: functional; conditions: SF-295, 48 h; method in brief: as §2
BT-549 = experiment: Growth inhibition of human BT549 cells after 48 hrs by sulforhodamine B assay; format: functional; conditions: BT-549, 48 h; method in brief: as §1
OVCAR-4 = experiment: Growth inhibition of human OVCAR4 cells after 48 hrs by sulforhodamine B assay; format: functional; conditions: OVCAR-4, 48 h; method in brief: as §2
NCI/ADR-RES = experiment: Growth inhibition of human NCI/ADR-RES cells after 48 hrs by sulforhodamine B assay; format: functional; method in brief: as §2
MOLT-4 = experiment: Growth inhibition of human MOLT4 cells after 48 hrs by sulforhodamine B assay; format: functional; conditions: MOLT-4, 48 h; method in brief: as §2
KM12 = experiment: Growth inhibition of human KM12 cells after 48 hrs by sulforhodamine B assay; format: functional; conditions: KM12, 48 h; method in brief: as §2
SNB-19 = experiment: Growth inhibition of human SNB19 cells after 48 hrs by sulforhodamine B assay; format: functional; conditions: SNB-19, 48 h; method in brief: as §2
K562 = experiment: Growth inhibition of human K562 cells after 48 hrs by sulforhodamine B assay; format: functional; conditions: K562, 48 h; method in brief: as §2
[1] = Growth inhibition of human […] cells after 48 hrs by sulforhodamine B assay; format: functional; method in brief: as §2
MCF7 = experiment: Growth inhibition of human MCF7 cells after 48 hrs by sulforhodamine B assay; format: functional; conditions: MCF7, 48 h; method in brief: as §2
A498 = experiment: Growth inhibition of human A498 cells after 48 hrs by sulforhodamine B assay; format: functional; conditions: A498, 48 h; method in brief: as §1
T47D = experiment: Growth inhibition of human T47D cells after 48 hrs by sulforhodamine B assay; format: functional; method in brief: as §2
HCT-15 = experiment: Growth inhibition of human HCT15 cells after 48 hrs by sulforhodamine B assay; format: functional; conditions: HCT-15, 48 h; method in brief: as §2
TK-10 = experiment: Growth inhibition of human TK10 cells after 48 hrs by sulforhodamine B assay; format: functional; conditions: TK-10, 48 h; method in brief: as §2
PC-3 = experiment: Growth inhibition of human PC3 cells after 48 hrs by sulforhodamine B assay; format: functional; conditions: PC-3, 48 h; method in brief: as §2
786-0 = experiment: Growth inhibition of human 786-0 cells after 48 hrs by sulforhodamine B assay; format: functional; conditions: 786-0, 48 h; method in brief: as §1
UO-31 = experiment: Growth inhibition of human UO31 cells after 48 hrs by sulforhodamine B assay; format: functional; conditions: UO-31, 48 h; method in brief: as §2
HOP-92 = experiment: Growth inhibition of human HOP92 cells after 48 hrs by sulforhodamine B assay; format: functional; conditions: HOP-92, 48 h; method in brief: as §2
HT-29 = experiment: Growth inhibition of human HT-29 cells after 48 hrs by sulforhodamine B assay; format: functional; conditions: HT-29, 48 h; method in brief: as §2
DU-145 = experiment: Growth inhibition of human DU145 cells after 48 hrs by sulforhodamine B assay; format: functional; conditions: DU-145, 48 h; method in brief: as §1
A549 = experiment: Growth inhibition of human A549 cells after 48 hrs by sulforhodamine B assay; format: functional; conditions: A549, 48 h; method in brief: as §1
SK-MEL-2 = experiment: Growth inhibition of human SK-MEL-2 cells after 48 hrs by sulforhodamine B assay; format: functional; conditions: SK-MEL-2, 48 h; method in brief: as §2
HL-60 = experiment: Growth inhibition of human HL-60(TB) cells after 48 hrs by sulforhodamine B assay; format: functional; conditions: HL-60, 48 h; method in brief: as §2
UACC-257 = experiment: Growth inhibition of human UACC257 cells after 48 hrs by sulforhodamine B assay; format: functional; conditions: UACC-257, 48 h; method in brief: as §2
MDA-MB-435 = experiment: Growth inhibition of human MDA-MB-435 cells after 48 hrs by sulforhodamine B assay; format: functional; conditions: MDA-MB-435, 48 h; method in brief: as §2
CAKI-1 = experiment: Growth inhibition of human Caki1 cells after 48 hrs by sulforhodamine B assay; format: functional; conditions: CAKI-1, 48 h; method in brief: as §1
SK-OV-3 = experiment: Growth inhibition of human SKOV3 cells after 48 hrs by sulforhodamine B assay; format: functional; conditions: SK-OV-3, 48 h; method in brief: as §2
OVCAR-5 = experiment: Growth inhibition of human OVCAR5 cells after 48 hrs by sulforhodamine B assay; format: functional; conditions: OVCAR-5, 48 h; method in brief: as §2
NCI-H460 = experiment: Growth inhibition of human NCI-H460 cells after 48 hrs by sulforhodamine B assay; format: functional; conditions: NCI-H460, 48 h; method in brief: as §2
SF-539 = experiment: Growth inhibition of human SF539 cells after 48 hrs by sulforhodamine B assay; format: functional; conditions: SF-539, 48 h; method in brief: as §2
Calf thymus DNA = experiment: Binding affinity to calf thymus duplex-form DNA assessed as melting temperature at 1:5 compound/DNA ratio after 18 hrs; format: nucleic-acid assay; conditions: Bos taurus
COLO 205 = experiment: Growth inhibition of human COLO205 cells after 48 hrs by sulforhodamine B assay; format: functional; conditions: COLO 205, 48 h; method in brief: as §1
SK-MEL-28 = experiment: Growth inhibition of human SK-MEL-28 cells after 48 hrs by sulforhodamine B assay; format: functional; conditions: SK-MEL-28, 48 h; method in brief: as §2
M14 = experiment: Growth inhibition of human M14 cells after 48 hrs by sulforhodamine B assay; format: functional; conditions: M14, 48 h; method in brief: as §2
HCT-116 = experiment: Growth inhibition of human HCT116 cells after 48 hrs by sulforhodamine B assay; format: functional; conditions: HCT-116, 48 h; method in brief: as §2
SF-268 = experiment: Growth inhibition of human SF268 cells after 48 hrs by sulforhodamine B assay; format: functional; conditions: SF-268, 48 h; method in brief: as §2
IGROV-1 = experiment: Growth inhibition of human IGROV1 cells after 48 hrs by sulforhodamine B assay; format: functional; conditions: IGROV-1, 48 h; method in brief: as §2
OVCAR-8 = experiment: Growth inhibition of human OVCAR8 cells after 48 hrs by sulforhodamine B assay; format: functional; conditions: OVCAR-8, 48 h; method in brief: as §2
EKVX = experiment: Growth inhibition of human EKVX cells after 48 hrs by sulforhodamine B assay; format: functional; method in brief: as §1
RXF 393 = experiment: Growth inhibition of human RXF393 cells after 48 hrs by sulforhodamine B assay; format: functional; conditions: RXF 393, 48 h; method in brief: as §2
Malme-3M = experiment: Growth inhibition of human MALME-3M cells after 48 hrs by sulforhodamine B assay; format: functional; method in brief: as §2
SW-620 = experiment: Growth inhibition of human SW620 cells after 48 hrs by sulforhodamine B assay; format: functional; conditions: SW-620, 48 h; method in brief: as §2
Hs-578T = experiment: Growth inhibition of human Hs 578T cells after 48 hrs by sulforhodamine B assay; format: functional; method in brief: as §2
SR = experiment: Growth inhibition of human SR cells after 48 hrs by sulforhodamine B assay; format: functional; method in brief: as §2
HOP-62 = experiment: Growth inhibition of human HOP62 cells after 48 hrs by sulforhodamine B assay; format: functional; conditions: HOP-62, 48 h; method in brief: as §2
SK-MEL-5 = experiment: Growth inhibition of human SK-MEL-5 cells after 48 hrs by sulforhodamine B assay; format: functional; conditions: SK-MEL-5, 48 h; method in brief: as §2
NCI-H322M = experiment: Growth inhibition of human NCI-H322M cells after 48 hrs by sulforhodamine B assay; format: functional; method in brief: as §2
SNB-75 = experiment: Growth inhibition of human SNB75 cells after 48 hrs by sulforhodamine B assay; format: functional; conditions: SNB-75, 48 h; method in brief: as §2
NCI-H23 = experiment: Growth inhibition of human NCI-H23 cells after 48 hrs by sulforhodamine B assay; format: functional; conditions: NCI-H23, 48 h; method in brief: as §2
OVCAR-3 = experiment: Growth inhibition of human OVCAR-3 cells after 48 hrs by sulforhodamine B assay; format: functional; conditions: OVCAR-3, 48 h; method in brief: as §2
U-251 = experiment: Growth inhibition of human U251 cells after 48 hrs by sulforhodamine B assay; format: functional; conditions: U-251, 48 h; method in brief: as §2

COc1cc2c(cc1OCCCCOc1ccc(-c3nc4ccccc4s3)cc1)N=C[C@@H]1CCCN1C2=O
GI50 (CCRF-CEM): 282 nM
GI50 (NCI-H522): 324 nM
GI50 (LOX IMVI): 407 nM
GI50 (SN12C): 631 nM
GI50 (ACHN): 363 nM
GI50 (HCC 2998): 363 nM
GI50 (MDA-MB-231): 269 nM
GI50 (UACC-62): 794 nM
GI50 (NCI-H226): 1450 nM
GI50 (SF-295): 676 nM
GI50 (BT-549): 182 nM
GI50 (OVCAR-4): 1150 nM
GI50 (NCI/ADR-RES): 1150 nM
GI50 (MOLT-4): 234 nM
GI50 (KM12): 550 nM
GI50 (SNB-19): 1510 nM
GI50 (K562): 355 nM
GI50 [1]: 214 nM
GI50 (MCF7): 324 nM
GI50 (A498): 2040 nM
GI50 (T47D): 219 nM
GI50 (HCT-15): 646 nM
GI50 (TK-10): 479 nM
GI50 (PC-3): 295 nM
GI50 (786-0): 214 nM
GI50 (UO-31): 661 nM
GI50 (HOP-92): 178 nM
GI50 (HT-29): 380 nM
GI50 (DU-145): 269 nM
GI50 (A549): 2630 nM
GI50 (SK-MEL-2): 389 nM
GI50 (HL-60): 380 nM
GI50 (UACC-257): 2190 nM
GI50 (MDA-MB-435): 447 nM
GI50 (CAKI-1): 355 nM
GI50 (SK-OV-3): 1230 nM
GI50 (OVCAR-5): 331 nM
GI50 (NCI-H460): 407 nM
GI50 (SF-539): 347 nM
ΔTm (Calf thymus DNA): 0.5 °C
GI50 (COLO 205): 339 nM
GI50 (SK-MEL-28): 2140 nM
GI50 (M14): 537 nM
GI50 (HCT-116): 295 nM
GI50 (SF-268): 661 nM
GI50 (IGROV-1): 2400 nM
GI50 (OVCAR-8): 759 nM
GI50 (EKVX): 1260 nM
GI50 (RXF 393): 191 nM
GI50 (Malme-3M): 1260 nM
GI50 (SW-620): 427 nM
GI50 (Hs-578T): 501 nM
GI50 (SR): 21.9 nM
GI50 (HOP-62): 407 nM
GI50 (SK-MEL-5): 347 nM
GI50 (NCI-H322M): 2190 nM
GI50 (SNB-75): 1070 nM
GI50 (NCI-H23): 741 nM
GI50 (OVCAR-3): 380 nM
GI50 (U-251): 229 nM
